DNMT1 inh – human DNMT1 methyltransferase inhibitors, primary screen, biochemical, molecular beacon, fluorescence, HinP1I cleavage, uHTS; DNA (cytosine-5)-methyltransferase 1 (Homo sapiens), P26358; inhibition (reported as % activation of signal), % at 10 µM; hit rate 0.83% among 360,000; AID 588458, 2011; in the data active = inhibition above about 50%
LMPTP inh – LMPTP phosphatase inhibitors, primary screen, biochemical, fluorescence intensity, uHTS. Low molecular weight phosphotyrosine protein phosphatase (Homo sapiens), P24666. recombinant LMPTP-A, OMFP fluorogenic substrate. inhibition, % at 20 µM. hit rate 0.22% among 360,000. AID 651560, 2012;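 active = compounds that cut the enzyme signal by at least half of the control window in the single-dose screen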;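 note: plate controls were DMSO wells with enzyme plus substrate for no effect and substrate without enzyme for full effect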
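material = LMPTP-A | quantity = 0.625 nM enzyme | reagent = OMFP substrate, 400 µM final | buffer or medium = Bis-Tris pH 6.0, DTT, detergent | detection = endpoint fluorescence intensity from OMFP dephosphorylation | dosing = single 20 µM dose | read-out basis = % inhibition relative to no-enzyme and uninhibited control wells | control set = no-enzyme and uninhibited controls | timing = 50 min at room temperature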
SUMO1 PPI mod – modulators of SUMO1 protein-protein interactions, primary screen, biochemical, uHTS; Small ubiquitin-related modifier 1 (Homo sapiens), P63165; inhibition, % at 20 µM; SUMO1 binding to a labelled peptide, TR-FRET, 1 h; hit rate 0.33% among 360,000; AID 602429, 2012; in the data active = inhibition above about 37%
STEP block – STEP phosphatase inhibitors, primary screen, biochemical, fluorescence intensity, uHTS; Tyrosine-protein phosphatase non-receptor type 5 (Homo sapiens), P54829; recombinant STEP, OMFP fluorogenic substrate; inhibition, % at 20 µM; hit rate 0.25% among 360,000;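 active = inhibition at 20 µM, scaled per plate between control wells, above about 37%, limit read from the data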;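 note: 0% = DMSO with enzyme and substrate and 100% = substrate only without enzyme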
Target sequence (P54829 whole entry, looked up): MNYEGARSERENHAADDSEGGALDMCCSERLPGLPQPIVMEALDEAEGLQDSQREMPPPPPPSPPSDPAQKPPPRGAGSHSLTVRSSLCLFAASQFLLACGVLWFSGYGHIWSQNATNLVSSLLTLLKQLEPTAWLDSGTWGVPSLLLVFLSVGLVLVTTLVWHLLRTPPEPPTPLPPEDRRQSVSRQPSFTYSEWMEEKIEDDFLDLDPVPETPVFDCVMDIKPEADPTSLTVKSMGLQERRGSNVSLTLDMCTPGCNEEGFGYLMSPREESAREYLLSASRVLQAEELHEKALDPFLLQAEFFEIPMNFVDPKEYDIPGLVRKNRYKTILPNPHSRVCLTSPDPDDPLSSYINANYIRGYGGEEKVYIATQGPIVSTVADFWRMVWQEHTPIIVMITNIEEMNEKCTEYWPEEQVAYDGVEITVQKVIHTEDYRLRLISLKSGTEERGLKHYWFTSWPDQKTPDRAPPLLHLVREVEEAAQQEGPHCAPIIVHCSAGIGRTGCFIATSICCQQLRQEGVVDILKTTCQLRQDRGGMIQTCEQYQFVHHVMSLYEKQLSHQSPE
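Also added – OMFP at 25 µM · Test system – STEP tyrosine phosphatase · Technique – FITC-channel fluorescence of OMFP product · Schedule – 20 min at room temperature, dark · Evaluation – control-normalized % inhibition with plate pattern correction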
Scp-1 inhibitor – Scp-1 phosphatase inhibitors, primary screen, biochemical, colorimetric, uHTS | hit rate 0.88% among 340,000 | Recombinant Scp1, phosphopeptide, malachite green phosphate absorbance | AID 493091, 2011 | inhibition, % at 20 µM;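 active = inhibition above about 50% at 20 µM, limit read from the data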;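 note: plate controls were DMSO wells with enzyme for no effect and wells lacking enzyme for full effect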
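System: SCP-1 catalytic domain; Reagent: Phospho 17-mer peptide substrate; Doses: one concentration, 20 µM, with 1.0% DMSO; Incubation: 45 min room-temperature reaction, 5 min colour, 30 min stabiliser; Signal: Phosphate-binding colour reagent, absorbance read at 630 nm.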
Numbers without * were called inactive; ! = a repeat was not active. An excerpt weighted towards active compounds, which were near 1.7% of everything screened.

For Cc1cc(C)n2cc(CSCc3ccccc3)nc2n1 the results were DNMT1 inh 1, LMPTP inh 0, SUMO1 PPI mod -1, STEP block 3 and Scp-1 inhibitor -4.
CN(C)c1ccc(/C=C2/SC(=O)N(CCN=C3NS(=O)(=O)c4ccccc43)C2=O)cc1 was read as DNMT1 inh -26, LMPTP inh 1, SUMO1 PPI mod 41*, STEP block -1 and Scp-1 inhibitor -3.
For Cc1nc(SCC(=O)NCc2ccco2)c2c3c(sc2n1)CCCC3 the results were DNMT1 inh 0, LMPTP inh 2, SUMO1 PPI mod 1, STEP block 5 and Scp-1 inhibitor 9.
For O=C1C(=O)c2cccnc2-c2ncccc21 the results were DNMT1 inh 112*, LMPTP inh 56*, SUMO1 PPI mod 39 and STEP block 7.
For CCc1nnc(NC(=O)CSc2ccc(-c3ccco3)nn2)s1 the results were DNMT1 inh 4, LMPTP inh -2, SUMO1 PPI mod 1, STEP block -5 and Scp-1 inhibitor -5.
For Nc1cc(C(=O)O)c(N)c2c1C(=O)c1ccccc1C2=O the results were DNMT1 inh 17, LMPTP inh 8, SUMO1 PPI mod 33, STEP block 8 and Scp-1 inhibitor 82*.
Screening O=C(COc1c(Br)cc(Br)c2cccnc12)Nc1ccccc1F returned DNMT1 inh 33, LMPTP inh 9, SUMO1 PPI mod 47*, STEP block 3 and Scp-1 inhibitor -11.
For O=C(O)CCN1C(=O)/C(=C\c2ccc(-c3nc4ccccc4s3)o2)SC1=S the results were DNMT1 inh 109*, LMPTP inh 41, SUMO1 PPI mod 87*, STEP block 79* and Scp-1 inhibitor 63*.
Screening Nc1c(S(=O)(=O)O)cc(NC(=O)c2ccccc2)c2c1C(=O)c1ccccc1C2=O returned DNMT1 inh 39, LMPTP inh 16, SUMO1 PPI mod 69*, STEP block 33 and Scp-1 inhibitor 71*.
For CCCCn1c(NC(=O)c2ccccc2Cl)c(C#N)c2nc3ccccc3nc21 the results were DNMT1 inh 76*, LMPTP inh 17, SUMO1 PPI mod 53*, STEP block 0 and Scp-1 inhibitor -4.
`CCNc1oc(/C=C/c2ccc(OCC)cc2)nc1C#N` gave DNMT1 inh -2, LMPTP inh 0, SUMO1 PPI mod -6, STEP block 5 and Scp-1 inhibitor -2.
For CCOC(=O)c1cccnc1SCC(=O)Nc1ccc(C)cc1 the results were DNMT1 inh -1, LMPTP inh 0, SUMO1 PPI mod 6, STEP block 3 and Scp-1 inhibitor 11.
For Cc1ccc(/C=C/C(=O)N2CCN(S(=O)(=O)c3cccs3)CC2)o1 the results were DNMT1 inh 0, LMPTP inh 0, SUMO1 PPI mod 9, STEP block -2 and Scp-1 inhibitor -5.
Screening CCN(CC)C(=O)CSc1nc2ccccc2c(=O)n1-c1cccc(OC)c1 returned DNMT1 inh -2, LMPTP inh -1, SUMO1 PPI mod 5, STEP block -1 and Scp-1 inhibitor -2.
COc1cc(NC(=O)CSCC(=O)Nc2cccc(C(F)(F)F)c2)c(Cl)cc1Cl was read as DNMT1 inh -3, LMPTP inh 2, SUMO1 PPI mod 44*, STEP block 0 and Scp-1 inhibitor -15.
For COc1ccc(CN(C)C[C@H]2OCCCC[C@H](C)Oc3ccc(NC(=O)CCC(F)(F)F)cc3C(=O)N([C@@H](C)CO)C[C@@H]2C)cc1 the results were DNMT1 inh 5, LMPTP inh 2, SUMO1 PPI mod 2 and STEP block 1.
Screening O=C(CCCN1C(=O)c2cccc3cccc(c23)C1=O)Nc1nccs1 returned DNMT1 inh 0, LMPTP inh -1, SUMO1 PPI mod 50*, STEP block 4 and Scp-1 inhibitor -5.
`COC(=O)N1CCN(c2ccc(C(C)=O)cc2)CC1` gave DNMT1 inh -4, LMPTP inh 2, SUMO1 PPI mod 0, STEP block -2 and Scp-1 inhibitor -6.
For COc1cccc2nc3c(C(=O)NCCN(C)C)cccc3cc12 the results were DNMT1 inh 60*, LMPTP inh 2, SUMO1 PPI mod -34, STEP block -3 and Scp-1 inhibitor 5.
Screening CCN1CCN(c2nc(Nc3ccc(NC(C)=O)cc3)nc(Nc3ccc(NC(C)=O)cc3)n2)CC1 returned DNMT1 inh 2, LMPTP inh 1, SUMO1 PPI mod 5, STEP block -1 and Scp-1 inhibitor -9.
Screening CC[C@@H]1C/C=C\Cc2ccccc2[C@@H](C(=O)C[C@@H](O)CC(C)=O)OC1=O returned DNMT1 inh 1, LMPTP inh -2, SUMO1 PPI mod 1, STEP block 0 and Scp-1 inhibitor -2.
Screening O=C(NCCc1cccc(Cl)c1)c1cccc(-n2cnnn2)c1 returned DNMT1 inh 10, LMPTP inh -1, SUMO1 PPI mod 4, STEP block 1 and Scp-1 inhibitor -5.
Screening COc1ccc(CN(C)C(=O)/C=C/[C@H]2O[C@@H](n3cnc4c(N)ncnc43)[C@H](O)[C@@H]2O)cc1OC returned DNMT1 inh 5, LMPTP inh 0, SUMO1 PPI mod 2 and STEP block -2.
`O=C1NC(=S)SC1=Cc1ccccc1Cl` gave DNMT1 inh 3, LMPTP inh 2, SUMO1 PPI mod 1, STEP block -1 and Scp-1 inhibitor 5.
`C=Cc1c(C)c2cc3[nH]c(cc4nc(cc5nc(cc1[nH]2)C(C)=C5CCC(=O)O)C(CCC(=O)O)=C4C)c(C)c3C=C` gave DNMT1 inh 79*, LMPTP inh 5, SUMO1 PPI mod 112*!, STEP block 1 and Scp-1 inhibitor 64*!.
Screening Cc1ccc(C(=O)Nc2ccc3c4c(cccc24)CC3)cc1[N+](=O)[O-] returned DNMT1 inh -5, LMPTP inh -1, SUMO1 PPI mod -4, STEP block -1 and Scp-1 inhibitor -7.
`C[n+]1c(/C=C/c2ccc3c(c2)OCO3)ccc2ccccc21` gave DNMT1 inh 2, LMPTP inh 0, SUMO1 PPI mod -8, STEP block -1 and Scp-1 inhibitor 105*.

Source: PubChem
